Source: ChEMBL document CHEMBL2046302, “Fused tricyclic indoles as S1P₁ agonists with robust efficacy in animal models of autoimmune disease” (Bioorg Med Chem Lett, 2012)
Activity calls are given as the source filed them. The rule behind the calls is not given here.

Tests used:
[1] = target: Sphingosine 1-phosphate receptor 1 (Mus musculus, UniProt O08530); experiment: Agonist activity against mouse S1P1 assessed as accumulation of cAMP by HTRF assay; type: functional
Method in brief: (§1)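 Agonist EC50 was read from a cAMP HTRF assay run on human, rat and mouse S1P1. Response was scaled against S1P, and values are the mean of three or more replicates.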

[2] = target: Sphingosine 1-phosphate receptor 3 (Homo sapiens, UniProt Q99500); experiment: Agonist activity against human S1P3 by beta arrestin recruitment assay; type: functional
Sequence of Sphingosine 1-phosphate receptor 3 (Q99500 whole entry): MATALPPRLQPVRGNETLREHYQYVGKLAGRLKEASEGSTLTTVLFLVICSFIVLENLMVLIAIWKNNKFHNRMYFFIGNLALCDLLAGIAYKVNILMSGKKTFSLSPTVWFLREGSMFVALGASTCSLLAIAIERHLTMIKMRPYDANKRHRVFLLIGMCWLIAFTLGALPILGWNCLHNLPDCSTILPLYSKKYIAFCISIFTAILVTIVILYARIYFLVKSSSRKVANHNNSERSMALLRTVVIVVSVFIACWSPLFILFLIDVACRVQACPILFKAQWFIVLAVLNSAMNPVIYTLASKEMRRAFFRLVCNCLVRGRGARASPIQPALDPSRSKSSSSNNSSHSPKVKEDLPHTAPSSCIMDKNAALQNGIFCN
Method in brief: (§2)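 Agonist EC50 at human S1P1 through S1P5 was measured by β-arrestin recruitment. Values are the mean of three or more replicates.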

[3] = target: T1, Sphingosine 1-phosphate receptor 1 (Homo sapiens, UniProt P21453); experiment: Agonist activity against human S1P1 assessed as accumulation of cAMP by HTRF assay; type: functional; method in brief: as §1
T1 sequence (P21453 whole entry): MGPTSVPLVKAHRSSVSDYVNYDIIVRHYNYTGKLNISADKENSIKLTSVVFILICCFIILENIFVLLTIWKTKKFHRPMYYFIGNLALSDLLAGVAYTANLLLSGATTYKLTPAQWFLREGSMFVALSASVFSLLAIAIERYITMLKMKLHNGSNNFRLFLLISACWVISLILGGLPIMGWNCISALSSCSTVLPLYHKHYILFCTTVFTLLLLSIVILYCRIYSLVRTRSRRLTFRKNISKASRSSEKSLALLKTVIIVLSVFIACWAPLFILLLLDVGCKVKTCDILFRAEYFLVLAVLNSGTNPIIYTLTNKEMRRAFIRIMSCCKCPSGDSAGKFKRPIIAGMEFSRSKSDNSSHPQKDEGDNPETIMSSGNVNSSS

[4] = target: Sphingosine 1-phosphate receptor 2 (Homo sapiens, UniProt O95136); experiment: Agonist activity against human S1P2 by beta arrestin recruitment assay; type: functional; method in brief: as §2
Sequence of Sphingosine 1-phosphate receptor 2 (O95136 whole entry): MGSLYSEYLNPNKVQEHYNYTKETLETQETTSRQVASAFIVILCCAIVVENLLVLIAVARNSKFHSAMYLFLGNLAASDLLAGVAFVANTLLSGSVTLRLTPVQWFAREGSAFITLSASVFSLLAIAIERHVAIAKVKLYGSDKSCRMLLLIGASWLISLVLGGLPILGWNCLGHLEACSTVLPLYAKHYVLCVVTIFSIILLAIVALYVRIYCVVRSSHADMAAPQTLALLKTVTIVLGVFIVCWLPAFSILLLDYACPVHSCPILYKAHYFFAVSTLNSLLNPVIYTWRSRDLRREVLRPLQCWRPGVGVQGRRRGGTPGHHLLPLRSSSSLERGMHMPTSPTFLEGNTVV

[5] = target: Sphingosine 1-phosphate receptor 1 (Rattus norvegicus, UniProt P48303); experiment: Agonist activity against rat S1P1 assessed as accumulation of cAMP by HTRF assay; type: functional; method in brief: as §1
Sequence of Sphingosine 1-phosphate receptor 1 (Rattus norvegicus, UniProt P48303) (P48303 whole entry): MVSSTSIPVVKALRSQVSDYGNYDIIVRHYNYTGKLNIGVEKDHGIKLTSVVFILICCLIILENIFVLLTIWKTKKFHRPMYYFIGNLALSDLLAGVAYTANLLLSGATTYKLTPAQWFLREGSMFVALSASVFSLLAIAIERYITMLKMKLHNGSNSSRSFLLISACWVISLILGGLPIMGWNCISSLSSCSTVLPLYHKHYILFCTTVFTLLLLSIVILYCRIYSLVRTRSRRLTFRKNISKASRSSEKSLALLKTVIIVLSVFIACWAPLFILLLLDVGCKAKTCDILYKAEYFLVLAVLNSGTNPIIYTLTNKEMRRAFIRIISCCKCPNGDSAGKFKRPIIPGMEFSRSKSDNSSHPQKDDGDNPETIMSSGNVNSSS

[6] = target: T1, Sphingosine 1-phosphate receptor 1; experiment: Agonist activity against human S1P1 by beta arrestin recruitment assay; type: functional; method in brief: as §2
[7] = target: Sphingosine 1-phosphate receptor 5 (Homo sapiens, UniProt Q9H228); experiment: Agonist activity against human S1P5 by beta arrestin recruitment assay; type: functional; method in brief: as §2
Sequence of Sphingosine 1-phosphate receptor 5 (Q9H228 whole entry): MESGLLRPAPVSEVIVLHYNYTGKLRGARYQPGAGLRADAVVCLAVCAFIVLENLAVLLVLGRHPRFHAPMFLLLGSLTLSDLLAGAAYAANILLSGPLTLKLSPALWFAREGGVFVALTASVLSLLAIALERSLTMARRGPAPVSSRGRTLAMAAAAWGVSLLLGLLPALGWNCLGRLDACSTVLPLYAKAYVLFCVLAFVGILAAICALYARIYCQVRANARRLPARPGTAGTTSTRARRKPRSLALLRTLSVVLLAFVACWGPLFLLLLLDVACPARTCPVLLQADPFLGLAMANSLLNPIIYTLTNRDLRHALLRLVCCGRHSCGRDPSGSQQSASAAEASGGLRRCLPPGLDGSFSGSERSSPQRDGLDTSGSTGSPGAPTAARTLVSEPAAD

[8] = target: T2, Sphingosine 1-phosphate receptor 4 (Homo sapiens, UniProt O95977); experiment: Agonist activity against human S1P4 by beta arrestin recruitment assay; type: functional; method in brief: as §2
T2 sequence (O95977 whole entry): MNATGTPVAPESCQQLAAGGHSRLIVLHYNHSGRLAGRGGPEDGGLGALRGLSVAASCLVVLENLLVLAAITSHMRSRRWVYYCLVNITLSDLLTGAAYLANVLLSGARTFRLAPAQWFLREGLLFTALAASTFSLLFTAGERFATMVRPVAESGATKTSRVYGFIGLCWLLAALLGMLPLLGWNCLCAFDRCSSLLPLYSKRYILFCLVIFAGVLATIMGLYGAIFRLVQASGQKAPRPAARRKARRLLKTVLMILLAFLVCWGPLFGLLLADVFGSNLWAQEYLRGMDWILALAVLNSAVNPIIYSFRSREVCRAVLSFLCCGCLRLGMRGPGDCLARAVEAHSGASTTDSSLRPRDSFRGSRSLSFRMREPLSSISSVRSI

[9] = Volume of distribution at steady state in Sprague-Dawley rat at 2 mg/kg, iv and 3 mg/kg, po; type: ADME, organism-based; conditions: in vivo, read-out: Vdss
Method in brief: (§3)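 Male Sprague–Dawley rats received 2.0 mg/kg IV in 100% PEG400 and 3.0 mg/kg PO in 0.5% methyl cellulose. Clearance, Vss, terminal half-life, Cmax, AUClast and oral bioavailability were derived from plasma levels.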

[10] = AUClast in Sprague-Dawley rat in Sprague-Dawley rat at 2 mg/kg, iv and 3 mg/kg, po; type: ADME, organism-based; conditions: plasma; method in brief: as §3
[11] = Clearance in Sprague-Dawley rat at 2 mg/kg, iv and 3 mg/kg, po; type: ADME, organism-based; conditions: in vivo; method in brief: as §3
[12] = Half life in rat liver microsome; type: ADME; conditions: liver microsomes
[13] = Half life in human liver microsome; type: ADME; conditions: liver microsomes
[14] = Terminal half life in Sprague-Dawley rat at 2 mg/kg, iv and 3 mg/kg, po; type: ADME, organism-based; conditions: in vivo, read-out: beta t1/2 (converted); method in brief: as §3
[15] = Cmax in Sprague-Dawley rat in Sprague-Dawley rat at 2 mg/kg, iv and 3 mg/kg, po; type: ADME, organism-based; conditions: in vivo; method in brief: as §3
[16] = Half life in mouse liver microsome; type: ADME; conditions: liver microsomes
[17] = Oral bioavailability in Sprague-Dawley rat at 3 mg/kg; type: ADME, organism-based; conditions: in vivo; method in brief: as §3
Mus musculus [18] = experiment: Reduction T-cell mediated beta-cell destruction in cyclophosphamide-induced non-obese type 1 diabetes mouse model assessed as normalization of blood glucose at 1 mg/kg, po qd for 25 days; type: functional, organism-based; parameters: dose 1 mg/kg
Method in brief: (§4)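 NOD mice were given cyclophosphamide i.p. on days 0 and 14 to accelerate diabetes onset. Oral dosing once daily in 0.5% methyl cellulose ran from day 0 to day 25. Animals with non-fasting blood glucose >250 mg/dL were scored diabetic.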

Mus musculus [19] = experiment: Reduction T-cell mediated beta-cell destruction in cyclophosphamide-induced non-obese type 1 diabetes mouse model assessed as normalization of blood glucose at 3 to 10 mg/kg, po qd for 25 days; type: functional, organism-based; method in brief: as §4
Rattus norvegicus = experiment: Immunosuppressant activity in collagen-induced Lewis rat arthritis model assessed as reduction in joint inflammation at 1 to 10 mg/kg, po qd; type: functional, organism-based
Mus musculus [20] = experiment: Immunosuppressant activity in BALB/c mouse assessed as reduction in circulating lymphocyte at 6 mg/kg, po measured after 5 hrs; type: functional, organism-based; parameters: dose 6 mg/kg
Method in brief: (§5)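 BALB/c mice were dosed orally as a suspension in 0.5% methyl cellulose, at 6 mg/kg or 1.0 mg/kg. Circulating lymphocytes were followed over time, with readings at 5 h and 24 h.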

Mus musculus [21] = experiment: Immunosuppressant activity in BALB/c mouse assessed as reduction in circulating lymphocyte at 1 mg/kg, po measured at 24 hrs; type: functional, organism-based; parameters: dose 1 mg/kg; method in brief: as §5
Mus musculus [22] = experiment: Immunosuppressant activity in autoimmune encephalomyelitis C57B1/6 mouse model assessed as reduction in disease score at 10 mg/kg, po qd administered on day 3 post challenge; type: functional, organism-based; parameters: dose 10 mg/kg
Method in brief: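 Oral dosing once daily in 0.5% methylcellulose began on day 3. Signs of disease were monitored daily and graded on a 1–5 scale, from limp tail or hind-limb weakness (1) to death (5).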

Mus musculus [23] = experiment: Immunosuppressant activity in BALB/c mouse assessed as reduction in circulating lymphocyte at 6 mg/kg, po measured up to 24 hrs; type: functional, organism-based; parameters: dose 6 mg/kg; method in brief: as §5
Mus musculus [24] = experiment: Immunosuppressant activity in BALB/c mouse assessed as reduction in circulating lymphocyte at 1 mg/kg, po measured at 5 hrs; type: functional, organism-based; parameters: dose 1 mg/kg; method in brief: as §5

Sequence of Sphingosine 1-phosphate receptor 1 (Mus musculus, UniProt O08530) (O08530 whole entry): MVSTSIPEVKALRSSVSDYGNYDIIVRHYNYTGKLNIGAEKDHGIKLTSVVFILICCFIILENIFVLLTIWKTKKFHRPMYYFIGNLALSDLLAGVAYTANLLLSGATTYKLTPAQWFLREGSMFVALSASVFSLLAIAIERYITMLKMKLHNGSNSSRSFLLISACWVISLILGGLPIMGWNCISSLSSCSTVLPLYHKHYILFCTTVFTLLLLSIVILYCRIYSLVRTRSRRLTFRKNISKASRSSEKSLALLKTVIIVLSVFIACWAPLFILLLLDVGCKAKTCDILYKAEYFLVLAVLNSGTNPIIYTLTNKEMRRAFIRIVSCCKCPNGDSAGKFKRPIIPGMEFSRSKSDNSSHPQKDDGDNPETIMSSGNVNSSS

SMILES	EC50 [1] [nM]	EC50 [2] [nM]	EC50 [3] [nM]	EC50 [4] [nM]	EC50 [5] [nM]	EC50 [6] [nM]	EC50 [7] [nM]	EC50 [8] [nM]	further results
N#Cc1cc(OC(F)(F)F)cc(-c2nc(-c3ccc4c(c3)cc3n4CCC3CC(=O)O)no2)c1 (stereo in doubt; 23a)	5.5	> 100000	0.76	> 100000	3.4	123	289	> 100000	–
N#Cc1cc(OC(F)(F)F)cc(-c2nc(-c3ccc4[nH]c5c(c4c3)CCC5CC(=O)O)no2)c1 (single isomer, unassigned)	2.6	> 100000	0.75	> 100000	1.8	36	15	462	Vd [9]: 0.734 L/kg; AUC(0-t) [10]: 11000 ng·h/mL; clearance [11]: 1.39 mL/min/kg; half-life [12]: > 1 h; half-life [13]: > 1 h; half-life [14]: 5.46 h; Cmax [15]: 1400 ng/mL; half-life [16]: > 1 h; bioavailability [17]: 32.5%
N#Cc1cc(OC(F)(F)F)cc(-c2nc(-c3ccc4c(c3)cc3n4CCC3CC(=O)O)no2)c1 (single isomer, unassigned; enantiomer 2)	–	–	–	–	–	–	–	–	Activity (Mus musculus [18]): Active; Activity (Mus musculus [19]): Active; Activity (Rattus norvegicus): Active; Activity (Mus musculus [20]): Active; Activity (Mus musculus [21]): inactive; Activity (Mus musculus [22]): Active; Activity (Mus musculus [23]): Active; Activity (Mus musculus [24]): Active
N#Cc1cc(OC(F)(F)F)cc(-c2nc(-c3ccc4c(c3)cc3n4CCC3CC(=O)O)no2)c1 (racemic)	–	–	0.25	–	–	–	–	–	–
COc1ccc(-c2nc(-c3ccc4c(c3)cc3n4CCC3CC(=O)O)no2)cc1C#N (racemic)	–	–	2.9	–	–	–	–	–	–
